Experimental data gathered from unrelated publications.
ABL1 F317L non-phosphorylated: Tyrosine-protein kinase ABL1, non-phosphorylated (ABL1, Homo sapiens, UniProt P00519, F317L)
ABL1 F317I non-phosphorylated: Tyrosine-protein kinase ABL1, non-phosphorylated (ABL1, Homo sapiens, UniProt P00519, F317I)
ABL1 F317L phosphorylated: Tyrosine-protein kinase ABL1, phosphorylated (ABL1, Homo sapiens, UniProt P00519, F317L)
ABL1 phosphorylated: Tyrosine-protein kinase ABL1, phosphorylated (ABL1, Homo sapiens, UniProt P00519)
ABL1 Q252H non-phosphorylated: Tyrosine-protein kinase ABL1, non-phosphorylated (ABL1, Homo sapiens, UniProt P00519, Q252H)
ABL1 T315I phosphorylated: Tyrosine-protein kinase ABL1, phosphorylated (ABL1, Homo sapiens, UniProt P00519, T315I)
ABL1 Y253F phosphorylated: Tyrosine-protein kinase ABL1, phosphorylated (ABL1, Homo sapiens, UniProt P00519, Y253F)
ABL1 E255K: Tyrosine-protein kinase ABL1 (ABL1, Homo sapiens, UniProt P00519, E255K)
ABL1 E255K phosphorylated: Tyrosine-protein kinase ABL1, phosphorylated (ABL1, Homo sapiens, UniProt P00519, E255K)
ABL1 Y253F: Tyrosine-protein kinase ABL1 (ABL1, Homo sapiens, UniProt P00519, Y253F)

Compound	target	test	setting	remaining binding
CNC(=O)[C@@H]1CC[C@@H](n2c(-c3ccc4cnccc4c3)nc3ccc(C(=O)NCc4cccc(C(N)=O)c4)cc32)C1	ABL1 F317L non-phosphorylated	binding, competition with immobilised ligand	1 µM	97%
CNCc1ccccc1-c1csc([C@@H](C)Nc2nc(C)nc3cc(OC)c(OC)cc23)c1	ABL1 F317I non-phosphorylated	binding, competition with immobilised ligand	1 µM	100%
c1cncc(-c2cccc(Nc3nccc(NC4CCCCC4)n3)c2)c1	ABL1 F317L non-phosphorylated	binding, competition with immobilised ligand	10 µM	81%
O=C(c1ccc(Nc2nccc(-c3cc4ccccc4s3)n2)cc1)N1CCC(N2CCCC2)CC1	ABL1 F317L phosphorylated	binding, competition with immobilised ligand	1 µM	100%
COc1cnc(Nc2cccc(S(N)(=O)=O)c2)nc1N1CCN(c2ccccc2)C(=O)C1	Tyrosine-protein kinase ABL1, phosphorylated (ABL1, Homo sapiens, UniProt P00519, Q252H)	binding, competition with immobilised ligand	1 µM	87%
CCCOc1ccc([C@@H]2[C@@H](C(=O)O)[C@H](c3ccc4c(c3)OCO4)CN2CC(=O)Nc2c(CC)cccc2CC)cc1	Tyrosine-protein kinase ABL1, non-phosphorylated (ABL1, Homo sapiens, UniProt P00519, T315I)	cell-free assay, competition with immobilised ligand	1 µM	83%
O=C(c1ccc(Nc2ncc(Cl)c(-c3ccc(Cl)s3)n2)cc1)N1CCC(N2CCCC2)CC1	ABL1 phosphorylated	binding, competition with immobilised ligand	1 µM	4.3%
O=C(NS(=O)(=O)c1ccc(NCC2CCOCC2)c([N+](=O)[O-])c1)c1ccc(N2CCN(Cc3ccc(C(F)(F)F)cc3-c3ccc(Cl)cc3)CC2)cc1Oc1cnc2[nH]ccc2c1	ABL1 Q252H non-phosphorylated	cell-free assay, competition with immobilised ligand	1 µM	100%
Nc1ncc2c(n1)-c1c([nH]c3ccc(C#CC4CC4)cc13)CCCC2	ABL1 T315I phosphorylated	binding, competition with immobilised ligand	1 µM	97%
C=CC(=O)N1CCC(C(=O)NCC(=O)N2CCN(c3nc(-c4cnc(N)nc4C(F)F)nc(N4CCOCC4)n3)CC2)CC1	ABL1 Y253F phosphorylated	binding, competition with immobilised ligand	1 µM	90%
O=C(c1ccc(Nc2ncc(Cl)c(-c3cc4ccccc4s3)n2)cc1)N1CCC(N2CCCC2)CC1	ABL1 F317L phosphorylated	binding, competition with immobilised ligand	1 µM	54%
C[C@@H]1CN(c2cc(-c3nn(C)c4ccc(OC5(C)CC5)cc34)ncn2)C[C@H](C)O1	Tyrosine-protein kinase ABL1, non-phosphorylated (ABL1, Homo sapiens, UniProt P00519, H396P)	cell-free assay, competition with immobilised ligand	1 µM	75%
O=C(NCCCN1CCOCC1)c1ccc(Nc2ncc(Cl)c(-c3ccc(Cl)s3)n2)cc1	ABL1 Y253F phosphorylated	binding, competition with immobilised ligand	1 µM	38%
COc1ccnn2ncc(-c3ccnc(N(C)C)n3)c12	ABL1 E255K	binding	1 µM	86%
COc1ccc2c(O[C@@H]3C[C@H]4C(=O)N[C@]5(C(=O)O)CC5/C=C\CCCCC[C@H](NC(=O)OC5CCCC5)C(=O)N4C3)cc(-c3csc(NC(=O)C(C)C)n3)nc2c1C (some centres unmarked)	ABL1 phosphorylated	cell-free assay, competition with immobilised ligand	1 µM	93%
O=C(NCC1CCOCC1)c1n[nH]cc1NC(=O)c1c(F)cccc1F	ABL1 F317L non-phosphorylated	binding, competition with immobilised ligand	1 µM	88%

Compound	target	test	setting	remaining binding
CN(C)c1nccc(-c2cnc3ncccn23)n1	ABL1 phosphorylated	binding	1 µM	57%
CCN1CCN(Cc2ccc(C(=O)Nc3ccc(C)c(Oc4ccc5c(c4)CC(=O)N5)c3)cc2C(F)(F)F)CC1	ABL1 phosphorylated	binding, competition with immobilised ligand	1 µM	34%
CN(C)c1nccc(-c2cnn3ncccc23)n1	Tyrosine-protein kinase ABL1, non-phosphorylated (ABL1, Homo sapiens, UniProt P00519)	binding, competition with immobilised ligand	1 µM	98%
O=C(Nc1c[nH]nc1C(=O)NC1CCNCC1)c1cc(F)cc(F)c1	Tyrosine-protein kinase ABL1, phosphorylated (ABL1, Homo sapiens, UniProt P00519, F317I)	binding, competition with immobilised ligand	1 µM	85%
C[C@@H](c1ccc(-n2cnc3c(N)ncnc32)cc1)N1CCc2nn(C)c(Cc3ccccc3)c2C1=O	ABL1 E255K phosphorylated	binding, competition with immobilised ligand	0.1 µM	70%
COc1ncc2cc3ccccc3nc2c1C#N	ABL1 F317I non-phosphorylated	cell-free assay, competition with immobilised ligand	5 µM	96%
C[C@@H]1CCN(c2nccc(-c3cnn4ncccc34)n2)C1	ABL1 Y253F	binding	1 µM	88%
Cc1nc(Cc2cccc(C(F)(F)F)c2)sc1-c1ccc(C(N)=O)nc1	ABL1 Q252H non-phosphorylated	cell-free assay, competition with immobilised ligand	1 µM	87%
COc1cnc(Nc2cccc(S(N)(=O)=O)c2)nc1N1CCN(c2ccccc2)CC1	ABL1 F317L phosphorylated	binding, competition with immobilised ligand	1 µM	74%
Cc1cnc(Nc2ccc(C(=O)N3CCC(N4CCCC4)CC3)cc2)nc1-c1cc2ccccc2s1	ABL1 E255K phosphorylated	binding, competition with immobilised ligand	1 µM	1.4%
F[C@@H]1CCN(c2nccc(-c3cnn4ncccc34)n2)C1	Tyrosine-protein kinase ABL1 (ABL1, Homo sapiens, UniProt P00519, F317L)	binding	1 µM	100%
COc1cccc(CNC(=O)c2nc3scc(COCc4ccc(C(=O)O)cc4)c3c(=O)[nH]2)c1	ABL1 Y253F phosphorylated	cell-free assay, competition with immobilised ligand	1 µM	84.6%
N[C@@H]1CCN(c2nccc(-c3cnn4ncccc34)n2)C1	ABL1 E255K	binding	1 µM	100%
O=C(NCCCN1CCOCC1)c1ccc(Nc2nccc(-c3cc4ccccc4s3)n2)cc1	ABL1 T315I phosphorylated	binding, competition with immobilised ligand	1 µM	41%
Nc1c(C(=O)NCc2ccc(C(=O)NCCCC3CCCCC3)cc2)cnn1-c1ccccc1	ABL1 Q252H non-phosphorylated	cell-free assay, competition with immobilised ligand	0.1 µM	87%
CN(c1nccc(-c2cnn3ncccc23)n1)C1CC1	ABL1 Y253F	binding	1 µM	100%
